Screens: PubChem BioAssay, several laboratories
Shown are actives, neighbours in structure and some others; about 3.1% of the full set was active somewhere.
Apaf1 inhib: human Apaf-1 inhibition | reconstituted apoptosome caspase-3 activity, DEVD-Rh110 fluorescence | inhibition, % at 20 µM | hit rate 0.71% among 330,000 | AID 489030; active = inhibition of at least 40% at 20 µM;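 also: plate controls were DMSO wells for no effect and DEVD-CHO caspase inhibitor wells for full effect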
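Assay system: Apoptosome proteins | Medium: pH 7.5 Hepes buffer with CHAPS, BSA, DTT | Also added: Cytochrome c and DEVD-Rh110 substrate | Times: 30 min plus 50 min, RT | Detection: Rhodamine 110 fluorescence at Ex 480/Em 540 nm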
PAFAH1B2 inh: blocks human PAF acetylhydrolase 1b catalytic subunit 2; P68402; recombinant PAFAH1B2, FP-rhodamine activity probe, fluorescence polarization; inhibition, % at 3.39 µM; hit rate 1.2% among 340,000; AID 492953;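 active = inhibition above the mean of all tested compounds plus 3 SD, cut at about 24% in these data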;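 also: 0% = enzyme with DMSO and 100% = wells lacking PAFAH1B2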
Target sequence (P68402 whole entry, looked up): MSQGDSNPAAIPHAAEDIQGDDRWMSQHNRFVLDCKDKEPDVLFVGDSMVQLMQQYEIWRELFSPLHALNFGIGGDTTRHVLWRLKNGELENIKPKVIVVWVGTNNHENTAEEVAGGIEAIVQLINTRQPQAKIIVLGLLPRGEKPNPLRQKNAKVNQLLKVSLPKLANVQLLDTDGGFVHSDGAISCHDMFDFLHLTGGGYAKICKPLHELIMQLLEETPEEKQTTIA
pPAFAH inh: pPAFAH (human) enzyme inhibition | recombinant pPAFAH, FP-rhodamine probe fluorescence polarization | AID 463082 | hit rate 1.5% among 330,000 | Q13093 | inhibition, % at 3.39 µM;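 active = inhibition above the mean inhibition across the screen plus 3 SD, cut at about 25% in these data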;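 also: inhibitors block binding of the rhodamine activity-based probe so polarization drops; 0% = enzyme with DMSO and 100% = wells lacking pPAFAH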
PAFAH1B3 inh: PAFAH1B3 (human) inhibition; Q15102; recombinant PAFAH1B3, FP-rhodamine probe, fluorescence polarization; inhibition, % at 3.39 µM; hit rate 0.28% among 340,000;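 active = inhibition above the screen-wide average of all tested compounds plus 3 SD, cut at about 25% in these data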;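 also: 0% = enzyme with DMSO only and 100% = wells lacking PAFAH1B3 protein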
Target sequence (Q15102 whole entry, looked up): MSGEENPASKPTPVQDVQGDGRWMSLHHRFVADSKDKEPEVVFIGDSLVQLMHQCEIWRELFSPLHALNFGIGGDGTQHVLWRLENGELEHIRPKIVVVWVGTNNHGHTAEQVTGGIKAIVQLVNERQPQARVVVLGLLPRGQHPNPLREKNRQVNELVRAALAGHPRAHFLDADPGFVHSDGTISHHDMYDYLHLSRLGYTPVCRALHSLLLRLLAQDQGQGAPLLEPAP
PAFAH2 inh: PAFAH2 (human) inhibition; Q99487; recombinant PAFAH2, FP-rhodamine activity probe, fluorescence polarization; hit rate 0.99% among 340,000; inhibition, % at 3.39 µM;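 active = inhibition above the mean over all tested compounds plus 3 SD, cut at about 30% in these data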;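 also: inhibitors block probe labeling of enzyme so polarization drops; 0% = enzyme with DMSO and 100% = wells lacking PAFAH2 protein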
Active calls of the source: *; x = no result shown.

SMILES	Apaf1 inhib	PAFAH1B2 inh	pPAFAH inh	PAFAH1B3 inh	PAFAH2 inh
CC1=C(SCc2ccccc2)C(=O)c2ccccc2C1=O	x	22	x	48*	46*
C#CCOCCOCCOCCNc1nc(N2CCN(C(=O)Cn3cc(CCCCN)nn3)CC2)nc(N2CCN(C(=O)[C@H]([C@@H](C)CC)n3cc(CCCCN)nn3)CC2)n1	23	6	2	10	3
S=C1NCN(Cc2ccco2)CN1	-3	5	-8	5	0
CC1=C(C(=O)OC2CCCCCCC2)C(c2ccc(O)cc2)NC(=O)N1 (configuration not stated)	13	25*	1	6	6
Nc1c(Cl)cc(-c2[nH]c3cc(C(=O)NCCO)ccc3c(=O)c2O)cc1Cl	-16	26*	19	36*	-27
S=c1[nH]nc(-c2ccc(Cl)cc2)n1Cc1ccccc1	11	37*	4	6	-3
Cc1ccc(NC(=O)CCC(=O)NNC(=O)NC2CCCCC2)c(C)c1	-6	2	3	4	9
CC(=O)Oc1cc2c3c(c1)/C(=C1/SC(=S)NC1=O)C(=O)N3C(C)(C)C=C2C	4	48*	30*	16	37*
COc1ccc(OCc2cccc(C(=O)NN)c2)cc1	-4	5	7	3	-7
COc1ccc(N2CCN(C(=O)c3ccc(NS(=O)(=O)c4cccc(F)c4)cc3)CC2)cc1	0	-2	9	5	-8
CC(OC(=O)c1ccc2ncsc2c1)C(=O)N(C)C1CCCCC1 (configuration not stated)	8	8	-2	6	-5
NNC(=O)c1oc2nc(-c3ccccc3)cc(-c3ccccc3)c2c1N	27	5	6	16	6
Cc1ccc(CCNS(=O)(=O)c2cc3c(cc2C)NC(=O)CO3)cc1	8	24*	9	-3	-7
CN(C)C=Nc1nonc1-c1ccccc1	-4	-2	1	2	-2
Cc1ccc(C(=O)N(C)Cc2ccc(N3CCOCC3)cc2)cc1S(=O)(=O)NCc1ccccc1	-4	0	1	1	0
CC(NC(N)=O)C12CC3CC(CC(C3)C1)C2 (configuration not stated)	0	26*	3	5	4
CC(=O)NC(c1cccs1)c1cc(Cl)c2ccccc2c1O (configuration not stated)	8	5	-2	12	4
COc1ccc(N(C(=O)c2ccco2)C(C(=O)NC2CCCC2)c2ccccc2)cc1 (configuration not stated)	9	4	34*	4	0
CC(=O)Nc1ccc(S(=O)(=O)c2ccc(C)cc2)cc1	10	25*	-3	14	7
Cc1ccc(S(=O)(=O)N2CCN(C(=S)NCCc3ccccc3)CC2)cc1	28	45*	0	10	2
CC1(C)CC2=C(CO1)C(=S)NC(c1ccccc1)N2CC1CCCO1 (configuration not stated)	3	5	0	1	-2
O=C(Cc1cccs1)NNC(=S)NCc1ccc(Cl)cc1	1	55*	2	6	-5
O=C(O)CCCC(=O)N1CCN(c2nc(-c3ccccc3Cl)c3cc(Br)ccc3n2)CC1	4	1	28*	-2	0
COc1ccc(C(C[N+](=O)[O-])c2c(C)[nH]c3ccccc23)cc1OC (configuration not stated)	11	-3	9	9	-1
O=C(Cn1cnc2scc(-c3cccc([N+](=O)[O-])c3)c2c1=O)NCc1ccco1	10	-4	26*	4	18
SMILES	Apaf1 inhib	PAFAH1B2 inh	pPAFAH inh	PAFAH1B3 inh	PAFAH2 inh
O=C(NCC(c1ccco1)N1CCCCC1)c1ccc(COc2ccc(Cl)cc2)cc1 (configuration not stated)	x	31*	x	6	-4
CC(=O)[C@@H]1[C@@H]2C(=O)N(c3ccc(F)c(Cl)c3)C(=O)[C@@H]2C2c3ccccc3C=CN21 (some centres not stated)	72*	x	14	x	x
COC(=O)\C(C(C)=O)=C(/C=C/C=C/C=C/N(C)C)N(C)C	-15	-4	32*	-5	-2
CC(=O)[C@H]1[C@@H]2C(=O)N(c3cccc(Cl)c3)C(=O)[C@@H]2[C@H]2c3ccccc3C=CN21	73*	4	18	10	23
O=C(NNC(=S)Nc1cccc(C(F)(F)F)c1)c1ccc(Cl)cc1Cl	7	13	25*	13	4
Cc1c(Cc2ccccc2)sc(N)c1C(N)=O	12	x	28*	x	x
CCC1=NNc2cccc3c(OC)ccc1c23	52*	x	48*	x	x
O=C(CCCN1C(=O)/C(=C\c2ccco2)SC1=S)Nc1ccc2ccccc2c1	18	-7	28*	-5	-13
COc1ccc(-c2sc3cc(OC)ccc3c2-c2ccc(OCCN3CCOCC3)cc2)cc1	31	3	20	10	3
CC(C)CN(C(=O)CN1C(=O)NC(c2ccccc2)(c2ccccc2)C1=O)C1CCS(=O)(=O)C1 (configuration not stated)	8	-5	1	3	1
Cc1ccccc1C(=O)Nc1ccccc1C(=O)N1CCC(C)CC1	-6	-2	3	9	2
Cc1[nH]n2c(=O)cc(-c3ccc([N+](=O)[O-])cc3)nc2c1-c1ccccc1	8	19	33*	13	21
CC1=NN(c2ccc(Cl)cc2)C(=O)C1C(c1cccc(O)c1)c1c(C)[nH]n(-c2ccc(Cl)cc2)c1=O (configuration not stated)	85*	7	-3	16	20
c1ccc(C(c2ccccc2)c2ccn[nH]2)cc1	8	27*	2	2	3
Nn1c(SCC(=O)Nc2nccs2)nnc1-c1ccccn1	-4	3	0	-1	-2
COc1ccc2c(c1)O[C@@H](c1cccc(C(F)(F)F)c1)[C@H](O)C2=O	17	6	5	13	71*
CC(=O)N1CCc2c(sc(NC(=O)C3CC3)c2-c2nc3ccccc3s2)C1	72*	-2	14	-4	5
CCCCC1OC23CCCCC2C(C#N)(C#N)C1(C#N)C(=N)O3 (configuration not stated)	3	30*	17	36*	41*
Cc1cc(=O)[nH]c(Nc2cccc(F)c2)n1	-9	-3	-2	10	-1
COC(=O)c1cccc(NC(=O)c2nn(C(C)C)c(=O)c3ccccc23)c1	10	4	25*	2	9
O=C(COc1ccc2c3c(c(=O)oc2c1)CCC3)NCCCN1CCCC1=O	-10	1	3	7	0
CC[C@]12c3[nH]c4cc(CCC(=O)N(C)C)ccc4c3CCN1C(=O)[C@@H](CC(=O)NCc1cccc(C(F)(F)F)c1)C[C@@H]2C(=O)N1CCN(C(=O)C2CC2)CC1	14	5	7	9	-2
CN1OC(COC(=O)c2ccc(Cl)cc2Cl)CC1c1ccccc1 (configuration not stated)	14	3	26*	-3	7
O=C(COC(=O)CCc1ccccc1)NNC(=O)c1ccccc1	-2	2	12	3	0
